# Laboratory results: ChEMBL document CHEMBL2010803, “Novel NSAID 1-acyl-4-cycloalkyl/arylsemicarbazides and 1-acyl-5-benzyloxy/hydroxy carbamoylcarbazides as potential anticancer agents and antioxidants” (Eur J Med Chem, 2012)
# Calls of active or inactive are those of the source. The calls are words filed in the database; no cut-off is given here.
# Experiments:
# Human respirovirus 3 = test: Antiviral activity against Parainfluenza virus 3 infected in african green monkey Vero cells assessed as inhibition of virus-induced cytopathic effect at 0.32 to 100 uM; format: functional, organism-based
# Outline: (§1)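 Confluent cell cultures were infected with 100 CCID50 of virus in the presence of test compound at 100, 40, 8, 1.6 and 0.32 μM. Cytopathic effect was scored once it was complete in untreated infected controls.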
# Human alphaherpesvirus 2 = test: Antiviral activity against HSV2 G infected in human lung fibroblast assessed as inhibition of virus-induced cytopathic effect at 0.32 to 100 uM; format: functional, organism-based; details: strain G; outline: as §1
# Coxsackievirus B4 [1] = test: Antiviral activity against Coxsackievirus B4 infected in african green monkey Vero cells assessed as inhibition of virus-induced cytopathic effect at 0.32 to 100 uM; format: functional, organism-based; outline: as §1
# Punta Toro virus = test: Antiviral activity against Punta Toro virus infected in african green monkey Vero cells assessed as inhibition of virus-induced cytopathic effect at 0.32 to 100 uM; format: functional, organism-based; outline: as §1
# [2] = system: Vesicular stomatitis virus; test: Antiviral activity against VSV infected in human lung fibroblast assessed as inhibition of virus-induced cytopathic effect at 0.32 to 100 uM; format: functional, organism-based
# Felid alphaherpesvirus 1 = test: Antiviral activity against Feline herpesvirus infected in feline CRFK cells assessed as inhibition of virus-induced cytopathic effect at 0.32 to 100 uM; format: functional, organism-based; outline: as §1
# [3] = system: Vesicular stomatitis virus; test: Antiviral activity against Vesicular stomatitis virus infected in human cervix carcinoma cells assessed as inhibition of virus-induced cytopathic effect at 0.32 to 100 uM; format: functional, organism-based
# Outline: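 Confluent human cervix carcinoma (HeLa) cultures received 100 CCID50 of VSV together with the compound at 100, 40, 8, 1.6 or 0.32 μM. Cytopathicity was read at the point of full CPE in infected, untreated control wells.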
# CCRF-CEM = test: Cytostatic activity against human CEM cells after 3 days by coulter counter analysis; format: functional, cell-based; details: 72 h
# Outline: (§2)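 300,000–500,000 cells/ml mixed 1:1 with compound dilutions and incubated at 37 °C for 2 days (L1210) or 3 days (CEM, HeLa). Cell number counted with a Coulter counter; HeLa trypsinized before counting.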
# HeLa = test: Cytostatic activity against human HeLa cells after 3 days by coulter counter analysis; format: functional, cell-based; details: 72 h; outline: as §2
# Influenza A virus [4] = test: Antiviral activity against Influenza A virus H1N1 infected in MDCK cells assessed as inhibition of virus-induced cytopathic effect at 0.32 to 100 uM; format: functional, organism-based
# Outline: (§3)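 Confluent MDCK monolayers were infected in the presence of the compound at 100, 40, 8, 1.6 and 0.32 μM. Viral cytopathicity was scored once it was complete in untreated infected control cultures.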
# HCT-116 = test: Cytostatic activity against human HCT116 cells after 72 hrs by MTT assay; format: functional, cell-based; details: HCT-116, 72 h
# Outline: (§4)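 Monolayers in DMEM with 10% FBS, 2 mM L-glutamine and penicillin/streptomycin, 37 °C, 5% CO2. Seeded at 1–3 × 10^4 cells/ml, then compound added in tenfold dilutions (10⁻⁸–10⁻⁴ M) for 72 h. MTT read at 570 nm; percent growth taken against time-zero and untreated controls. IC50 by linear regression; quadruplicate, at least two experiments.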
# [5] = system: Respiratory syncytial virus; test: Antiviral activity against RSV infected in human cervix carcinoma cells assessed as inhibition of virus-induced cytopathic effect at 0.32 to 100 uM; format: functional, organism-based; outline: as §1
# Vaccinia virus = test: Antiviral activity against Vaccinia virus infected in human lung fibroblast assessed as inhibition of virus-induced cytopathic effect at 0.32 to 100 uM; format: functional, organism-based; details: Orthopoxvirus vaccinia
# L1210 = test: Cytostatic activity against mouse L1210 cells after 2 days by coulter counter analysis; format: functional, cell-based; details: L1210, 48 h; outline: as §2
# MCF7 = test: Cytostatic activity against human MCF7 cells after 72 hrs by MTT assay; format: functional, cell-based; details: MCF7, 72 h; outline: as §4
# [6] = system: Radical scavenging activity; test: Antioxidant activity assessed as DPPH free radical scavenging activity at 100 uM after 20 mins by spectrophotometric analysis; format: functional
# Outline: (§5)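 0.05 mM DPPH in absolute ethanol mixed with an equal volume of compound in DMSO (final 100 μM). Shaken and left 20 or 60 min, then absorbance read at 517 nm and percent activity calculated. Three replicates, averaged.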
# Influenza B virus = test: Antiviral activity against Influenza B virus infected in MDCK cells assessed as inhibition of virus-induced cytopathic effect at 0.32 to 100 uM; format: functional, organism-based; outline: as §3
# [7] = system: Radical scavenging activity; test: Antioxidant activity assessed as DPPH free radical scavenging activity at 100 uM after 60 mins by spectrophotometric analysis; format: functional; outline: as §5
# Coxsackievirus B4 [8] = test: Antiviral activity against Coxsackievirus B4 infected in human cervix carcinoma cells assessed as inhibition of virus-induced cytopathic effect at 0.32 to 100 uM; format: functional, organism-based; outline: as §1
# Influenza A virus [9] = test: Antiviral activity against Influenza A virus H3N2 infected in MDCK cells assessed as inhibition of virus-induced cytopathic effect at 0.32 to 100 uM; format: functional, organism-based; outline: as §3
# [10] = Antioxidant activity assessed as inhibition of AAPH-induced linoleic acid lipid peroxidation by measuring conjugated diene hydroperoxide level; format: functional; design: concentration or dose not given beside the values; details: dose or concentration not given here
# Outline: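 Linoleic acid sodium salt (10 μL of 16 mM) in 0.05 M phosphate buffer pH 7.4 at 37 °C. Oxidation started under air with 50 μL of 40 mM AAPH. Conjugated diene hydroperoxide formation followed as absorbance rise at 234 nm; control contains the same DMSO level. At least triplicate.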
# Human alphaherpesvirus 1 = test: Antiviral activity against HSV1 KOS infected in human lung fibroblast assessed as inhibition of virus-induced cytopathic effect at 0.32 to 100 uM; format: functional, organism-based; outline: as §1
# Sindbis virus = test: Antiviral activity against Sindbis virus infected in african green monkey Vero cells assessed as inhibition of virus-induced cytopathic effect at 0.32 to 100 uM; format: functional, organism-based; outline: as §1
# [11] = system: Mammalian orthoreovirus 1; test: Antiviral activity against Reovirus-1 infected in african green monkey Vero cells assessed as inhibition of virus-induced cytopathic effect at 0.32 to 100 uM; format: functional, organism-based; outline: as §1
# NCI-H460 = test: Cytostatic activity against human NCI-H460 cells after 72 hrs by MTT assay; format: functional, cell-based; details: NCI-H460, 72 h; outline: as §4
# Glycine max = test: Inhibition of soybean LOX assessed as conversion of sodium linoleate to 13- hydroperoxylinoleic acid at 100 uM
# [12] = system: Human immunodeficiency virus 2; test: Antiviral activity against HIV2 ROD infected in human CEM cells assessed as inhibition of virus-induced CEM giant cell formation at 0.32 to 100 uM after 4 days; format: functional, organism-based; details: ISOLATE ROD, CCRF-CEM
# Outline: (§6)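 CEM cells (~3 × 10^5 cells/cm³) exposed to 100 CCID50/ml of virus and seeded into wells holding compound dilutions. Incubated 4 days at 37 °C, then giant cell formation examined microscopically.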
# Feline coronavirus = test: Antiviral activity against Feline coronavirus infected in feline CRFK cells assessed as inhibition of virus-induced cytopathic effect at 0.32 to 100 uM; format: functional, organism-based; outline: as §1
# [13] = system: Human immunodeficiency virus 1; test: Antiviral activity against HIV1 3B infected in human CEM cells assessed as inhibition of virus-induced CEM giant cell formation at 0.32 to 100 uM after 4 days; format: functional, organism-based; details: CCRF-CEM; outline: as §6
SMILES,inhibition (Human respirovirus 3),inhibition (Human alphaherpesvirus 2),inhibition (Coxsackievirus B4 [1]),inhibition (Punta Toro virus),inhibition [2],inhibition (Felid alphaherpesvirus 1),inhibition [3],IC50 (CCRF-CEM) [µM],IC50 (HeLa) [µM],inhibition (Influenza A virus [4]),IC50 (HCT-116) [µM],inhibition [5],inhibition (Vaccinia virus),IC50 (L1210) [µM],IC50 (MCF7) [µM],Activity [6],inhibition (Influenza B virus),Activity [7],inhibition (Coxsackievirus B4 [8]),inhibition (Influenza A virus [9]),other results
CC(C(=O)NN)c1cccc(Cc2ccccc2)c1 (stereo unspecified),inactive,inactive,inactive,inactive,inactive,inactive,inactive,150,142,inactive,> 100,inactive,inactive,212,> 100,inactive,inactive,inactive,inactive,inactive,inhibition [10]: 6%; inhibition (Human alphaherpesvirus 1): inactive; inhibition (Sindbis virus): inactive; inhibition [11]: inactive; IC50 (NCI-H460): > 100 µM; inhibition (Glycine max): 10%; inhibition [12]: inactive; inhibition (Feline coronavirus): inactive; inhibition [13]: inactive
CC(C(=O)NN)c1cccc(Oc2ccccc2)c1 (stereo unspecified),inactive,inactive,inactive,inactive,inactive,inactive,inactive,154,120,inactive,> 100,inactive,inactive,212,> 100,inactive,inactive,1%,inactive,inactive,inhibition [10]: 10%; inhibition (Human alphaherpesvirus 1): inactive; inhibition (Sindbis virus): inactive; inhibition [11]: inactive; IC50 (NCI-H460): > 100 µM; inhibition (Glycine max): 3%; inhibition [12]: inactive; inhibition (Feline coronavirus): inactive; inhibition [13]: inactive
CC(C)Cc1ccc(C(C)C(=O)NNC(=O)NO)cc1 (stereo unspecified),inactive,inactive,inactive,inactive,inactive,inactive,inactive,205,160,inactive,> 100,inactive,inactive,108,> 100,29%,inactive,54%,inactive,inactive,inhibition [10]: 20%; inhibition (Human alphaherpesvirus 1): inactive; inhibition (Sindbis virus): inactive; inhibition [11]: inactive; IC50 (NCI-H460): > 100 µM; inhibition (Glycine max): 7%; inhibition [12]: inactive; inhibition (Feline coronavirus): inactive; inhibition [13]: inactive
CC(C(=O)NNC(=O)NNC(=O)NO)c1cccc(Oc2ccccc2)c1 (stereo unspecified),inactive,inactive,inactive,inactive,inactive,inactive,inactive,> 250,≥ 250,inactive,> 100,inactive,inactive,> 250,> 100,23%,inactive,48%,inactive,inactive,inhibition [10]: 13%; inhibition (Human alphaherpesvirus 1): inactive; inhibition (Sindbis virus): inactive; inhibition [11]: inactive; IC50 (NCI-H460): > 100 µM; inhibition (Glycine max): inactive; inhibition [12]: inactive; inhibition (Feline coronavirus): inactive; inhibition [13]: inactive
